pIC50: −log10 of the molar value.
Tests used:
Leishmania donovani [1] = assay: Antiparasitic activity against Leishmania donovani MHOM/SD/1962/1S-Cl2d axenic amastigotes at 50 uM by alamar blue assay; format: functional
[2] = Cytotoxicity against human THP1 cells at 25 uM after 48 hrs by alamar blue assay; format: cell-based; conditions: THP-1 cells, read-out: INH
How it was run: (§1)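 THP-1 cells in complete RPMI-1640, 10% FCS, added to compounds in medium with DMSO, triplicate, 48 h at 37 °C, 5% CO2; alamarBlue added, 3 h further incubation, fluorescence ex 544/em 590 nm; % growth inhibition.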

Leishmania donovani [3] = assay: Antiparasitic activity against Leishmania donovani MHOM/SD/1962/1S-Cl2d amastigotes in human THP1 cells at 25 uM after 48 hrs by microplate reader; format: functional; conditions: THP-1, 48 h
Leishmania donovani [4] = assay: Antiparasitic activity against Leishmania donovani MHOM/SD/1962/1S-Cl2d amastigotes in human THP1 cells at 12.5 uM after 48 hrs by microplate reader; format: functional; conditions: THP-1, 48 h
[5] = Cytotoxicity against human THP1 cells at 12.5 uM after 48 hrs by alamar blue assay; format: cell-based; conditions: THP-1 cells, read-out: INH; how it was run: as §1
[6] = Cytotoxicity against human THP1 cells at 50 uM after 48 hrs by alamar blue assay; format: cell-based; conditions: THP-1 cells, read-out: INH; how it was run: as §1
Leishmania donovani [7] = assay: Antiparasitic activity against Leishmania donovani MHOM/SD/1962/1S-Cl2d amastigotes in human THP1 cells at 50 uM after 48 hrs by microplate reader; format: functional; conditions: THP-1, 48 h
Leishmania donovani [8] = assay: Antiparasitic activity against Leishmania donovani MHOM/SD/1962/1S-Cl2d axenic amastigotes at 15 uM by alamar blue assay; format: functional
Leishmania donovani [9] = assay: Antiparasitic activity against Leishmania donovani MHOM/SD/1962/1S-Cl2d axenic amastigotes at 1 uM by alamar blue assay; format: functional
[10] = Toxicity against peritoneal macrophages assessed as survival induces at 136 uM; format: cell-based, Peritoneal macrophage cell; conditions: read-out: Survival
Leishmania amazonensis [11] = assay: Antiparasitic activity against Leishmania amazonensis assessed as survival index at 68 uM; format: functional
[12] = Toxicity against peritoneal macrophages assessed as survival induces at 68 uM; format: cell-based, Peritoneal macrophage cell; conditions: read-out: Survival
Leishmania amazonensis [13] = assay: Antiparasitic activity against Leishmania amazonensis assessed as survival index at 136 uM; format: functional
Leishmania donovani [14] = assay: Antileishmanial activity against Leishmania donovani amastigotes; format: functional, organism-based
Leishmania donovani [15] = assay: Antileishmanial activity against Leishmania donovani promastigotes; format: functional, organism-based
Leishmania donovani [16] = assay: Antileishmanial activity against Leishmania donovani infected golden hamster assessed as reduction of parasite burden at 10 mg/kg after 6 weeks; format: functional; set-up: scale not given: the % may be the effect or the level left

For CC(C)[C@@]12CC[C@]3(COC(=O)c4ccccc4)CC[C@]4(C)C(=C31)[C@H](C[C@@H]1[C@@]3(C)CC[C@H](OC(=O)c5ccccc5)C(C)(C)[C@@H]3CC[C@]14C)n1c(=O)n(-c3ccccc3)c(=O)n12, the inhibition at 50 µM (Leishmania donovani [1]) was 0%.

For CC(=O)OC[C@]12CC[C@]3(C(C)C)C1=C1[C@H](C[C@@H]4[C@@]5(C)CC[C@H](OC(C)=O)C(C)(C)[C@@H]5CC[C@@]4(C)[C@]1(C)CC2)n1c(=O)n(-c2cccc([N+](=O)[O-])c2)c(=O)n13, the inhibition at 50 µM (Leishmania donovani [1]) was 30%.

For CC(C)[C@@]12CC[C@]3(CO)CC[C@]4(C)C(=C31)[C@H](C[C@@H]1[C@@]3(C)CC[C@H](O)C(C)(C)[C@@H]3CC[C@]14C)n1c(=O)n(C)c(=O)n12, the inhibition at 50 µM (Leishmania donovani [1]) was 50%.

For CC(=O)OC[C@]12CC[C@]3(C(C)C)C1=C1[C@H](C[C@@H]4[C@@]5(C)CC[C@H](OC(C)=O)C(C)(C)[C@@H]5CC[C@@]4(C)[C@]1(C)CC2)n1c(=O)[nH]c(=O)n13, the cytotoxicity at 48 h, 25 µM [2] was 2.4%, the inhibition at 25 µM (Leishmania donovani [3]) was 55% and the inhibition at 12.5 µM (Leishmania donovani [4]) was 4.8%. It also gave a cytotoxicity at 48 h, 12.5 µM [5] of 0%, an inhibition at 50 µM (Leishmania donovani [1]) of 88% and a cytotoxicity at 48 h, 50 µM [6] of 97%.

CC(=O)OC[C@]12CC[C@]3(C(C)C)C1=C1[C@H](C[C@@H]4[C@@]5(C)CC[C@H](OC(C)=O)C(C)(C)[C@@H]5CC[C@@]4(C)[C@]1(C)CC2)n1c(=O)n(-c2ccc4c(c2)CCC4)c(=O)n13 gave an inhibition at 50 µM (Leishmania donovani [1]) of 23%.

CC(=O)OC[C@]12CC[C@]3(C(C)C)C1=C1[C@H](C[C@@H]4[C@@]5(C)CC[C@H](OC(C)=O)C(C)(C)[C@@H]5CC[C@@]4(C)[C@]1(C)CC2)n1c(=O)n(C)c(=O)n13 showed a cytotoxicity at 48 h, 25 µM [2] of 78%, an inhibition at 12.5 µM (Leishmania donovani [4]) of 60% and a cytotoxicity at 48 h, 12.5 µM [5] of 39%. For the same compound, the inhibition at 50 µM (Leishmania donovani [1]) was 98% and the cytotoxicity at 48 h, 50 µM [6] was 94%.

For CC(C)[C@@]12CC[C@]3(COC(=O)C4CCCCC4)CC[C@]4(C)C(=C31)[C@H](C[C@@H]1[C@@]3(C)CC[C@H](OC(=O)C5CCCCC5)C(C)(C)[C@@H]3CC[C@]14C)n1c(=O)n(C(C)(C)C)c(=O)n12, the inhibition at 50 µM (Leishmania donovani [1]) was 4.8%.

With CC(=O)OC[C@]12CC[C@]3(C(C)C)C1=C1[C@H](C[C@@H]4[C@@]5(C)CC[C@H](OC(C)=O)C(C)(C)[C@@H]5CC[C@@]4(C)[C@]1(C)CC2)n1c(=O)n(Cc2ccccc2)c(=O)n13 the inhibition at 50 µM (Leishmania donovani [1]) was 25%.

Work on COc1cccc(-n2c(=O)n3n(c2=O)[C@]2(C(C)C)CC[C@]4(COC(C)=O)CC[C@]5(C)C(=C42)[C@@H]3C[C@@H]2[C@@]3(C)CC[C@H](OC(C)=O)C(C)(C)[C@@H]3CC[C@]25C)c1 yielded an inhibition at 50 µM (Leishmania donovani [1]) of 44%.

Compound CC(=O)OC[C@]12CC[C@]3(C(C)C)C1=C1[C@H](C[C@@H]4[C@@]5(C)CC[C@H](OC(C)=O)C(C)(C)[C@@H]5CC[C@@]4(C)[C@]1(C)CC2)n1c(=O)n(-c2ccc(F)cc2)c(=O)n13 has an inhibition at 50 µM (Leishmania donovani [1]) of 48%.

Compound CC(=O)OC[C@]12CC[C@]3(C(C)C)C1=C1[C@H](C[C@@H]4[C@@]5(C)CC[C@H](OC(C)=O)C(C)(C)[C@@H]5CC[C@@]4(C)[C@]1(C)CC2)n1c(=O)n(-c2ccc(Cl)cc2)c(=O)n13 has an inhibition at 50 µM (Leishmania donovani [1]) of 30%.

Work on CC(=O)OC[C@]12CC[C@]3(C(C)C)C1=C1[C@H](C[C@@H]4[C@@]5(C)CC[C@H](OC(C)=O)C(C)(C)[C@@H]5CC[C@@]4(C)[C@]1(C)CC2)n1c(=O)n(-c2ccc(C(C)=O)cc2)c(=O)n13 yielded an inhibition at 50 µM (Leishmania donovani [1]) of 45%.

In the case of CC(=O)OC[C@]12CC[C@]3(C(C)C)C1=C1[C@H](C[C@@H]4[C@@]5(C)CC[C@H](OC(C)=O)C(C)(C)[C@@H]5CC[C@@]4(C)[C@]1(C)CC2)n1c(=O)n(-c2cccc4ccccc24)c(=O)n13, the inhibition at 50 µM (Leishmania donovani [1]) was 58%.

CC(=O)OC[C@]12CC[C@]3(C(C)C)C1=C1[C@H](C[C@@H]4[C@@]5(C)CC[C@H](OC(C)=O)C(C)(C)[C@@H]5CC[C@@]4(C)[C@]1(C)CC2)n1c(=O)n(-c2ccccc2)c(=O)n13 showed an inhibition at 50 µM (Leishmania donovani [1]) of 36%.

In the case of CC(C)[C@@]12CC[C@]3(CO)CC[C@]4(C)C(=C31)[C@H](C[C@@H]1[C@@]3(C)CC[C@H](O)C(C)(C)[C@@H]3CC[C@]14C)n1c(=O)n(-c3ccccc3)c(=O)n12, the inhibition at 50 µM (Leishmania donovani [1]) was 48%.

Work on CCCCn1c(=O)n2n(c1=O)[C@]1(C(C)C)CC[C@]3(COC(C)=O)CC[C@]4(C)C(=C31)[C@@H]2C[C@@H]1[C@@]2(C)CC[C@H](OC(C)=O)C(C)(C)[C@@H]2CC[C@]14C yielded an inhibition at 50 µM (Leishmania donovani [1]) of 49%.

CCn1c(=O)n2n(c1=O)[C@]1(C(C)C)CC[C@]3(COC(C)=O)CC[C@]4(C)C(=C31)[C@@H]2C[C@@H]1[C@@]2(C)CC[C@H](OC(C)=O)C(C)(C)[C@@H]2CC[C@]14C showed a cytotoxicity at 48 h, 25 µM [2] of 13%, an inhibition at 25 µM (Leishmania donovani [3]) of 53% and an inhibition at 12.5 µM (Leishmania donovani [4]) of 0%. For the same compound, the cytotoxicity at 48 h, 12.5 µM [5] was 8.5%, the inhibition at 50 µM (Leishmania donovani [1]) was 88% and the cytotoxicity at 48 h, 50 µM [6] was 48%.

CCC(=O)OC[C@]12CC[C@]3(C(C)C)C1=C1[C@H](C[C@@H]4[C@@]5(C)CC[C@H](OC(=O)CC)C(C)(C)[C@@H]5CC[C@@]4(C)[C@]1(C)CC2)n1c(=O)n(C)c(=O)n13 showed a cytotoxicity at 48 h, 25 µM [2] of 15%, an inhibition at 25 µM (Leishmania donovani [3]) of 55% and an inhibition at 12.5 µM (Leishmania donovani [4]) of 18%. It also gave an inhibition at 50 µM (Leishmania donovani [7]) of 83%, a cytotoxicity at 48 h, 12.5 µM [5] of 5% and an inhibition at 50 µM (Leishmania donovani [1]) of 93%. The cytotoxicity at 48 h, 50 µM [6] was 16%.

CCCC(=O)OC[C@]12CC[C@]3(C(C)C)C1=C1[C@H](C[C@@H]4[C@@]5(C)CC[C@H](OC(=O)CCC)C(C)(C)[C@@H]5CC[C@@]4(C)[C@]1(C)CC2)n1c(=O)n(C)c(=O)n13 gave an inhibition at 15 µM (Leishmania donovani [8]) of 26%.

In the case of CC(C)[C@@]12CC[C@]3(COC(=O)C4CCCCC4)CC[C@]4(C)C(=C31)[C@H](C[C@@H]1[C@@]3(C)CC[C@H](OC(=O)C5CCCCC5)C(C)(C)[C@@H]3CC[C@]14C)n1c(=O)n(C)c(=O)n12, the inhibition at 50 µM (Leishmania donovani [1]) was 5.5%.

In the case of CC(C)[C@@]12CC[C@]3(COC(=O)c4ccccc4)CC[C@]4(C)C(=C31)[C@H](C[C@@H]1[C@@]3(C)CC[C@H](OC(=O)c5ccccc5)C(C)(C)[C@@H]3CC[C@]14C)n1c(=O)n(C)c(=O)n12, the inhibition at 50 µM (Leishmania donovani [1]) was 0%.

In the case of CC(C)C(=O)OC[C@]12CC[C@]3(C(C)C)C1=C1[C@H](C[C@@H]4[C@@]5(C)CC[C@H](OC(=O)C(C)C)C(C)(C)[C@@H]5CC[C@@]4(C)[C@]1(C)CC2)n1c(=O)n(C)c(=O)n13, the inhibition at 15 µM (Leishmania donovani [8]) was 19%.

In the case of C[C@@H]1[C@H](O)[C@@H](C)/C=C/C=C/C=C/C=C/C=C/C=C/C=C/[C@H](O[C@@H]2O[C@H](C)[C@@H](O)[C@H](N)[C@@H]2O)C[C@@H]2O[C@](O)(C[C@@H](O)C[C@@H](O)[C@H](O)CC[C@@H](O)C[C@@H](O)CC(=O)O[C@H]1C)C[C@H](O)[C@H]2C(=O)O [AMPHOTERICIN B], the inhibition at 1 µM (Leishmania donovani [9]) was > 90%.

For C=C(C)[C@@H]1CC[C@]2(C=O)CC[C@]3(C)[C@H](CC[C@@H]4[C@@]5(C)CC[C@H](O)C(C)(C)[C@@H]5CC[C@]43C)[C@@H]12 [BETULINALDEHYDE], the viability at 136 µM [10] was 70%, the survival at 68 µM (Leishmania amazonensis [11]) was 42% and the viability at 68 µM [12] was 80%. For the same compound, the survival at 136 µM (Leishmania amazonensis [13]) was 12%.

Compound C=C(C)[C@@H]1CC[C@]2(C(=O)O)CC[C@]3(C)[C@H](CC[C@@H]4[C@@]5(C)CC[C@H](O)C(C)(C)[C@@H]5CC[C@]43C)[C@@H]12 [BETULINIC ACID] has a pIC50 (Leishmania donovani [14]) of 5.39, a pIC50 (Leishmania donovani [15]) of 5.59 and an Activity (Leishmania donovani [16]) of 92%.
